Assay results: ChEMBL document CHEMBL4118273, “Design, Synthesis, and Biological Evaluation of Pyrimido[4,5- d]pyrimidine-2,4(1 H,3 H)-diones as Potent and Selective Epidermal Growth Factor Receptor (EGFR) Inhibitors against L858R/T790M Resistance Mutation” (J Med Chem, 2018); call rule not given here

Tests used:
A-431 [1] = assay: Growth inhibition of human A431 cells xenografted in Balb/c mouse at 50 mg/kg/day, po for 14 days measured every 2 to 3 days during compound dosing relative to control; format: organism-based; settings: A-431, po, read-out: GI
Summary of the method: (§1)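 BALB/c mice, 4–6 weeks old, implanted subcutaneously in the right flank with about 2 × 10^6 H1975 or A431 cells grown in RPMI-1640 with 10% FBS. At 200–400 mm3 tumors, mice were randomized (six/group) and dosed orally once daily with vehicle or inhibitor for 14 days. Caliper volumes, V = L×W²/2, were taken every 2–3 days; means ± SEM, Student's t test vs vehicle.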

[2] = Apparent volume of distribution in ICR mouse at 1 mg/kg, iv by LC-MS/MS analysis; format: ADME, organism-based; settings: in vivo, read-out: Vz
[3] = AUC (0 to t) in ICR mouse at 1 mg/kg, iv by LC-MS/MS analysis; format: ADME, organism-based; settings: in vivo
NCI-H1975 = assay: Antitumor activity against human NCI-H1975 cells xenografted in Balb/c mouse assessed as tumor growth inhibition at 50 mg/kg/day, po once daily for 14 days measured every 2 to 3 days during compound dosing relative to control; format: functional; settings: read-out: TGI; summary of the method: as §1
[4] = biological target: Epidermal growth factor receptor (Homo sapiens, UniProt P00533, L858R/T790M); assay: Inhibition of recombinant human GST-tagged EGFR L858R/T790M double mutant expressed in baculovirus expression system using Poly(Glu,Tyr)4:1 as substrate after 1 hr by ELISA
Chain of Epidermal growth factor receptor (Homo sapiens, UniProt P00533, L858R/T790M) (P00533 25-1210 T790M/L858R limits assumed): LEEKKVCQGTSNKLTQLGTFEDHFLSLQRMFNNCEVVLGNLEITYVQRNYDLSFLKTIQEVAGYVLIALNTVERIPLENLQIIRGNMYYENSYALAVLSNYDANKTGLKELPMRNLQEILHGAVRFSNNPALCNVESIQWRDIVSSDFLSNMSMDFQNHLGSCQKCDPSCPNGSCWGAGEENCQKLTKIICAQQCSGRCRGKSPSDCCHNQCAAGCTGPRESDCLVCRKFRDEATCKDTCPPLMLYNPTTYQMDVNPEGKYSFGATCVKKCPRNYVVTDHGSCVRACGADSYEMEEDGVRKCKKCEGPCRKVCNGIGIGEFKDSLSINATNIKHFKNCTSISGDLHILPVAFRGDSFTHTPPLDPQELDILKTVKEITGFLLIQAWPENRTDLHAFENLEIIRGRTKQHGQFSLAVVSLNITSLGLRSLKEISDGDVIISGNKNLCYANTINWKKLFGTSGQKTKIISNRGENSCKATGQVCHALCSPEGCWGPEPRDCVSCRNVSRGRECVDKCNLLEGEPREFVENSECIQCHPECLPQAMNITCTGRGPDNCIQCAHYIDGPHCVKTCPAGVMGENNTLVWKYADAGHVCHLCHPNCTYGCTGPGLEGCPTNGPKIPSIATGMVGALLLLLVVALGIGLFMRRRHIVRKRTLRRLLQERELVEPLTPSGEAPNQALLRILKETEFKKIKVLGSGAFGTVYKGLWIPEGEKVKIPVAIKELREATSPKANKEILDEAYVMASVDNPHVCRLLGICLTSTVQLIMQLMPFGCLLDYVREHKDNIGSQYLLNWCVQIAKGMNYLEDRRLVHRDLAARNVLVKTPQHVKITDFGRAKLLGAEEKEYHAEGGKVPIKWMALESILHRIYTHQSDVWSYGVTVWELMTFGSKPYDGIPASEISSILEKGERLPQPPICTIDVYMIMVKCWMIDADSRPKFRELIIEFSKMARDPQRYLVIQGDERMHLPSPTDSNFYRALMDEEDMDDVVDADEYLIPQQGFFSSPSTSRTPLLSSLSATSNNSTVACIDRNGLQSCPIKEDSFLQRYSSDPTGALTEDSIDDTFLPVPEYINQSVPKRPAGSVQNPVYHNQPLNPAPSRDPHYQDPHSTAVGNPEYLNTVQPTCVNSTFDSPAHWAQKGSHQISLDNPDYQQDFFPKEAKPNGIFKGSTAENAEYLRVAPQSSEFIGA

[5] = Apparent permeability from apical to basolateral side in MDCK2 cells at 2 uM after 2.5 hrs by LC-MS/MS method; format: ADME, cell-based, Canis lupus familiaris, MDCK-II; settings: dog, MDCK
[6] = biological target: T1, Epidermal growth factor receptor (Homo sapiens, UniProt P00533); assay: Inhibition of wild type EGFR in EGF-stimulated human A431 cells assessed as reduction in Akt phosphorylation at Ser-473 residue up to 1000 nM by Western blot method
T1 sequence (P00533 whole entry): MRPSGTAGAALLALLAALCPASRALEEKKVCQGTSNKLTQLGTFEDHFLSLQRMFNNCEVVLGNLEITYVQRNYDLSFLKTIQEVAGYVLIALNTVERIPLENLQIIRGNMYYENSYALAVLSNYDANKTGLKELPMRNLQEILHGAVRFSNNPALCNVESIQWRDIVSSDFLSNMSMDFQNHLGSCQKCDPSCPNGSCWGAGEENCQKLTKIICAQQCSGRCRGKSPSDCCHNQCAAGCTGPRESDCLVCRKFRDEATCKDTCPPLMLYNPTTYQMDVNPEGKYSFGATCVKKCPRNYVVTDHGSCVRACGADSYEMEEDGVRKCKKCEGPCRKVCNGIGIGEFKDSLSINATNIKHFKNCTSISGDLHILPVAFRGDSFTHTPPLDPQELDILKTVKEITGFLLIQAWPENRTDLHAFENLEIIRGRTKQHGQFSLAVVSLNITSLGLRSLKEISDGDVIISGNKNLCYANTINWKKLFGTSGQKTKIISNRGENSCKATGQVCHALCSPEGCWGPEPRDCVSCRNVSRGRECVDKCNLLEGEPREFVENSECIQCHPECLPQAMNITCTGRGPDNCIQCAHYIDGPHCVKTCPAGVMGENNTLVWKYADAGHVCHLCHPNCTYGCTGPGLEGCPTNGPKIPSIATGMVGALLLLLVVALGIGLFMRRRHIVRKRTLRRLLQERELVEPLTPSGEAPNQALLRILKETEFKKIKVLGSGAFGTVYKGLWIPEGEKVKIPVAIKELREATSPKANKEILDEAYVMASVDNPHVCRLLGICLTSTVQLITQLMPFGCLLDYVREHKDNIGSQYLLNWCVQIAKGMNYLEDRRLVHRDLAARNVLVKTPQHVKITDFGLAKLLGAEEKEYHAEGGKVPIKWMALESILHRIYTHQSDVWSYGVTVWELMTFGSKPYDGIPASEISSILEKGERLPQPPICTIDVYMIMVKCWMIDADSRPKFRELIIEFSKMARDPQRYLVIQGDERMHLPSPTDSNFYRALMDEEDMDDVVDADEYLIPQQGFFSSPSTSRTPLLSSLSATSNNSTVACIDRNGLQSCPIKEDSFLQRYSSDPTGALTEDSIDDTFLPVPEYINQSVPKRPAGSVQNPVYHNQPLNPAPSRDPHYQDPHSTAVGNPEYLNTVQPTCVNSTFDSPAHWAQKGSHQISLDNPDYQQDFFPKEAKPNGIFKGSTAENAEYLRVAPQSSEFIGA
Summary of the method: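 A431 cells lysed in Tris-HCl pH 6.8 buffer with DTT, SDS and glycerol; equal protein amounts resolved on 8% SDS-PAGE, transferred to nitrocellulose and probed for p-EGFR (Y1068), total EGFR, p-AKT (Ser473), total AKT and GAPDH.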

Mus musculus [7] = assay: Toxicity in Balb/c mouse xenografted with human A431 cells assessed as body weight loss at 50 mg/kg/day, po once daily for 14 days measured every 2 to 3 days during compound dosing; format: organism-based; settings: in vivo
Summary of the method: (§2)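 A431 or H1975 cells were grown in RPMI-1640 with 10% FBS, and about 2 × 10^6 cells were implanted subcutaneously in the right flank of 4–6-week-old BALB/c mice. At 200–400 mm³, mice were randomized to vehicle or treated groups (n = 6). Dosing was oral, once daily, for 14 days. Body weights were recorded every 2–3 days.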

[8] = Efflux ratio of apparent permeability from apical to basolateral side in MDCK2 cells at 2 uM after 2.5 hrs by LC-MS/MS method; format: ADME, cell-based, Canis lupus familiaris, MDCK-II; settings: dog, MDCK
A-431 [9] = assay: Cytotoxicity against human A431 cells harboring wild type EGFR assessed as reduction in cell viability after 72 hrs by SRB assay; format: cell-based; settings: A-431, 72 h
Summary of the method: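 Cell growth inhibition measured by sulforhodamine B colorimetric assay in H1975 (EGFR L858R/T790M) and A431 (overexpressed wild-type EGFR) cells; IC50 values are means ± SD of at least three independent determinations. Selectivity is taken as the A431:H1975 IC50 ratio.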

[10] = Tmax in ICR mouse at 1 mg/kg, iv by LC-MS/MS analysis; format: ADME, organism-based; settings: in vivo
[11] = biological target: T1, Epidermal growth factor receptor; assay: Inhibition of recombinant human GST-tagged EGFR (668 to 1210 residues) expressed in baculovirus expression system using Poly(Glu,Tyr)4:1 as substrate after 1 hr by ELISA
[12] = Clearance in ICR mouse at 1 mg/kg, iv by LC-MS/MS analysis; format: ADME, organism-based; settings: in vivo
Cytochrome P450 2C19 = Cytochrome P450 2C19 (Homo sapiens, UniProt P33261); assay: Inhibition of human CYP2C19 (unknown origin); format: ADME
Chain of Cytochrome P450 2C19 (P33261 whole entry): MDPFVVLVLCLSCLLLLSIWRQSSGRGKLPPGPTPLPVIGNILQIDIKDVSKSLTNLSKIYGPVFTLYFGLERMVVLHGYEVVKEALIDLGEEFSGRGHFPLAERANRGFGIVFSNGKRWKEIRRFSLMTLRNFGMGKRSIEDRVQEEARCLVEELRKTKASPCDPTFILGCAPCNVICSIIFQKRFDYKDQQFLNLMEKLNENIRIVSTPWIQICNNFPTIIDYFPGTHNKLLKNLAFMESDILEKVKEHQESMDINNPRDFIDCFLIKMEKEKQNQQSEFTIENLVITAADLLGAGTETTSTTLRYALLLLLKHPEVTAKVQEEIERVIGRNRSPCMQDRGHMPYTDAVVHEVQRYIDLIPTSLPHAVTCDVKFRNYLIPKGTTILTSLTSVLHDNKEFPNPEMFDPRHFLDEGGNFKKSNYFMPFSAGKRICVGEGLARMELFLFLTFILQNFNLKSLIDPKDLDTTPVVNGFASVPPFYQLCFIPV

Mus musculus [13] = assay: Toxicity in Balb/c mouse xenografted with human A431 cells assessed as mortality at 50 mg/kg/day, po once daily for 14 days measured every 2 to 3 days during compound dosing; format: organism-based; settings: in vivo
[14] = Cmax in ICR mouse at 1 mg/kg, iv by LC-MS/MS analysis; format: ADME, organism-based; parameters: dose 1 mg/kg, route intravenous; settings: in vivo
[15] = AUC (0 to infinity) in ICR mouse at 1 mg/kg, iv by LC-MS/MS analysis; format: ADME, organism-based; parameters: dose 1 mg/kg, route intravenous, time infinity; settings: in vivo
Cytochrome P450 2C9 = Cytochrome P450 2C9 (Homo sapiens, UniProt P11712); assay: Inhibition of human CYP2C9 (unknown origin); format: ADME
Chain of Cytochrome P450 2C9 (P11712 whole entry): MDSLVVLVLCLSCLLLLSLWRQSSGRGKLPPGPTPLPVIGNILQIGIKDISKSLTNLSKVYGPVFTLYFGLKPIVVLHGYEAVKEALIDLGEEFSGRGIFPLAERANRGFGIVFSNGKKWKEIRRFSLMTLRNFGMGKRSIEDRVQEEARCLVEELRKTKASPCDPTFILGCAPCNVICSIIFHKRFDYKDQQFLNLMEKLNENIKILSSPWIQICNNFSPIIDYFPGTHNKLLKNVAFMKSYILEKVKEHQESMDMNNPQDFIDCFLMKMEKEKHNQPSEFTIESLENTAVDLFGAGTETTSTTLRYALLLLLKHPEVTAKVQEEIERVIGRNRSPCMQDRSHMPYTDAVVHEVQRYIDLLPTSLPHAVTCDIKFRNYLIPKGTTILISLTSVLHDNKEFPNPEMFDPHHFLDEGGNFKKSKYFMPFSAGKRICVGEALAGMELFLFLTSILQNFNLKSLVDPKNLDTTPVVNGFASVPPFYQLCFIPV

[16] = Cmax in ICR mouse at 10 mg/kg, po by LC-MS/MS analysis; format: ADME, organism-based; parameters: dose 10 mg/kg, route oral; settings: in vivo
[17] = Half life in human liver microsomes at 0.1 uM after 60 mins in presence of NADPH by LC-MS/MS analysis; format: ADME, microsome
Summary of the method: (§3)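 Human or mouse liver microsomes (0.33 mg/mL protein) in 0.1 M Tris/HCl pH 7.4 with 5 mM MgCl2, 1 mM NADPH, 0.01% DMSO and 0.005% BSA; test compound at 0.1 µM final, 37 °C for 60 min. Aliquots at 0, 7, 17, 30 and 60 min quenched by methanol precipitation, centrifuged and analysed by LC-MS/MS.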

[18] = Half life in mouse liver microsomes at 0.1 uM after 60 mins in presence of NADPH by LC-MS/MS analysis; format: ADME, microsome; summary of the method: as §3
[19] = Tmax in ICR mouse at 10 mg/kg, po by LC-MS/MS analysis; format: ADME, organism-based; settings: in vivo
Cytochrome P450 1A2 = biological target: T2, Cytochrome P450 1A2 (Homo sapiens, UniProt P05177); assay: Inhibition of human CYP1A2 (unknown origin); format: ADME
T2 sequence (P05177 whole entry): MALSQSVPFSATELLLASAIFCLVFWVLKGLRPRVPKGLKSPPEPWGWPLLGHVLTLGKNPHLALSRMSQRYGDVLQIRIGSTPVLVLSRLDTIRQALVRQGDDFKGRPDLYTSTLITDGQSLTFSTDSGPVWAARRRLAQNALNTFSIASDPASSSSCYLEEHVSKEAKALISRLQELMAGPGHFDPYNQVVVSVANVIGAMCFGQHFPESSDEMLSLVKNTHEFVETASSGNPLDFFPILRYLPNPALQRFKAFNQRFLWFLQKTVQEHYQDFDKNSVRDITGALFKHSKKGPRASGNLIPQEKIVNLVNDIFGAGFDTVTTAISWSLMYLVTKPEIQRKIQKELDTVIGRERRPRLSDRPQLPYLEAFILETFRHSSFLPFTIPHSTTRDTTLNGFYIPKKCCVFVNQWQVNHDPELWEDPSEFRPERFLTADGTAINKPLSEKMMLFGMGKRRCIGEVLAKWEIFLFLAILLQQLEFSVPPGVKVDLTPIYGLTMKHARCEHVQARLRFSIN

Mus musculus [20] = assay: Toxicity in Balb/c mouse xenografted with human NCI-H1975 cells assessed as body weight loss at 50 mg/kg/day, po once daily for 14 days measured every 2 to 3 days during compound dosing; format: organism-based; settings: in vivo; summary of the method: as §2

C=CC(=O)Nc1cccc(-n2c(=O)n(C(C)C)c(=O)c3cnc(Nc4ccc(N5CCN(C)CC5)cc4OC)nc32)c1
inhibition at 50 mg/kg (A-431 [1]): 37% | Vd [2]: 4.53 L/kg | AUC(0-t) [3]: 181 ng·h/mL | inhibition in vivo at 50 mg/kg/day (NCI-H1975): 73% | IC50 [4]: 0.3 nM | Papp A→B at 2.5 h, 2 µM [5]: 1.5 ×10⁻⁶ cm/s | inhibition (INH) [6]: Not Active | Activity (Mus musculus [7]): Non-Toxic | efflux ratio at 2.5 h, 2 µM [8]: 9.1 | IC50 (A-431 [9]): 1560 nM | Tmax [10]: 6 min | IC50 [11]: 79 nM | clearance [12]: 89.5 mL/min/kg | IC50 (Cytochrome P450 2C19): > 50 µM | Activity (Mus musculus [13]): Non-Toxic | Cmax [14]: 311 ng/mL | AUC(0-inf) [15]: 186 ng·h/mL | IC50 (Cytochrome P450 2C9): > 50 µM | Cmax [16]: 271 ng/mL | half-life at 0.1 µM [17]: 85.4 min | half-life at 0.1 µM [18]: 46.1 min | Tmax [19]: 2 h | IC50 (Cytochrome P450 1A2): > 50 µM | Activity (Mus musculus [20]): Non-Toxic
